How the values were obtained:
[1] = system: MCF7; experiment: Anticancer activity against human MCF7 cells assessed as cell viability at 10 uM after 72 hrs by sulforhodamine B assay relative to control; type: functional; conditions: MCF7, 72 h, read-out: Activity
[2] = system: MCF7; experiment: Anticancer activity against human MCF7 cells assessed as cell viability at 30 uM after 72 hrs by sulforhodamine B assay relative to control; type: functional; conditions: MCF7, 72 h, read-out: Activity
[3] = system: Hs-578T; experiment: Anticancer activity against human Hs 578T cells assessed as cell viability at 10 uM after 72 hrs by sulforhodamine B assay relative to control; type: functional; conditions: read-out: Activity
[4] = system: Hs-578T; experiment: Anticancer activity against human Hs 578T cells assessed as cell viability at 30 uM after 72 hrs by sulforhodamine B assay relative to control; type: functional; conditions: read-out: Activity
[5] = Cytotoxicity against human MCF10A cells assessed as cell viability at 10 uM after 72 hrs by sulforhodamine B assay relative to control; type: cell-based, MCF-10A; conditions: read-out: Activity
[6] = Cytotoxicity against human MCF10A cells assessed as cell viability at 30 uM after 72 hrs by sulforhodamine B assay relative to control; type: cell-based, MCF-10A; conditions: read-out: Activity
[7] = system: MCF7; experiment: Anticancer activity against human MCF7 cells after 72 hrs by sulforhodamine B assay; type: functional, cell-based; conditions: MCF7, 72 h
Outline: (§1)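 Cells seeded at 3000 cells/100 µL per well, left to adhere overnight (18-20 h), then exposed to a range of compound concentrations for 72 h. Vehicle control was 0.5% DMSO. Cytotoxicity was read by sulforhodamine B at 490 nm, with 690 nm as background. IC50 came from sigmoidal variable-slope nonlinear regression on log-transformed data, from at least three independent experiments, each in triplicate.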

[8] = system: Hs-578T; experiment: Anticancer activity against human Hs 578T cells after 72 hrs by sulforhodamine B assay; type: functional, cell-based; outline: as §1
[9] = system: MCF-10A; experiment: Cytotoxicity against human MCF10A cells after 72 hrs by sulforhodamine B assay; type: cell-based; outline: as §1

COc1cc(Br)cc2c1OC(N)=C(C#N)C2CC(=O)c1ccccc1 (stereo not drawn) gave a viability at 10 µM [1] of 99.1%, a viability at 30 µM [2] of 36.7% and a viability at 10 µM [3] of 100%. It also gave a viability at 30 µM [4] of 155%, a viability at 72 h, 10 µM [5] of 45.9% and a viability at 72 h, 30 µM [6] of 45.9%.
For COc1cccc(C(=O)CC2C(C#N)=C(N)Oc3ccc(Br)cc32)c1 (stereo not drawn), the viability at 10 µM [1] was 51.2%, the viability at 30 µM [2] was 34.4% and the viability at 10 µM [3] was 71.5%. For the same molecule, the viability at 30 µM [4] was 37.9%, the viability at 72 h, 10 µM [5] was 101% and the viability at 72 h, 30 µM [6] was 43.7%. It also gave an IC50 [7] of 5.94 µM, an IC50 [8] of 10.3 µM and an IC50 [9] of 18.9 µM.
COc1ccc(O)c(/C=C/C(=O)c2ccc(Cl)cc2)c1 gave a viability at 10 µM [1] of 86.9%, a viability at 30 µM [2] of 29.3% and a viability at 10 µM [3] of 106%. For the same molecule, the viability at 30 µM [4] was 102%, the viability at 72 h, 10 µM [5] was 35.7% and the viability at 72 h, 30 µM [6] was 48%.
With Cc1ccc(C(=O)/C=C/c2cccc(Br)c2)cc1 the viability at 10 µM [1] was 60.4% and the viability at 30 µM [2] was 34%.
In the case of Cc1ccc(C(=O)CC2C(C#N)=C(N)Oc3ccc(Br)cc32)cc1 (stereo not drawn), the viability at 10 µM [1] is reported as 69%, the viability at 30 µM [2] is reported as 32.3% and the viability at 10 µM [3] is reported as 88.8%. It also gave a viability at 30 µM [4] of 46.3%, a viability at 72 h, 10 µM [5] of 133% and a viability at 72 h, 30 µM [6] of 33.5%.
COc1cc(Br)cc2c1OC(N)=C(C#N)C2CC(=O)c1ccc(Cl)cc1 (stereo not drawn) gave a viability at 10 µM [1] of 49.6%, a viability at 30 µM [2] of 33.3% and a viability at 10 µM [3] of 90.7%. The viability at 30 µM [4] was 90.7%, the viability at 72 h, 10 µM [5] was 36.8% and the viability at 72 h, 30 µM [6] was 41.6%.
COC(=O)C1=C(N)Oc2c(OC)cc(Br)cc2C1CC(=O)c1ccc(Cl)cc1 (stereo not drawn) showed a viability at 10 µM [1] of 80.3%, a viability at 30 µM [2] of 33.8% and a viability at 10 µM [3] of 63%. The viability at 30 µM [4] was 90.2%, the viability at 72 h, 10 µM [5] was 40.9% and the viability at 72 h, 30 µM [6] was 47.8%.
With Cc1ccc(C(=O)CC2C(C#N)=C(N)Oc3ccc(Cl)cc32)cc1 (stereo not drawn) the viability at 10 µM [1] was 85.5%, the viability at 30 µM [2] was 49% and the viability at 10 µM [3] was 92.3%. The viability at 30 µM [4] was 155%, the viability at 72 h, 10 µM [5] was 41.8% and the viability at 72 h, 30 µM [6] was 53.3%.
For O=C(/C=C/c1cc(F)cc(F)c1O)c1ccccc1, the viability at 10 µM [1] was 110%, the viability at 30 µM [2] was 37.6% and the viability at 10 µM [3] was 96.5%. It also gave a viability at 30 µM [4] of 114%, a viability at 72 h, 10 µM [5] of 37.4% and a viability at 72 h, 30 µM [6] of 41.4%.
N#CC1=C(N)Oc2c(F)cc(F)cc2C1CC(=O)c1ccccc1 (stereo not drawn) gave a viability at 10 µM [1] of 99.6%, a viability at 30 µM [2] of 76.9% and a viability at 10 µM [3] of 92.4%. The viability at 30 µM [4] was 144%, the viability at 72 h, 10 µM [5] was 53.8% and the viability at 72 h, 30 µM [6] was 128%.
COC(=O)C1=C(N)Oc2ccc(Cl)cc2C1CC(=O)c1ccccc1 (stereo not drawn) showed a viability at 10 µM [1] of 87.2% and a viability at 30 µM [2] of 44.2%.
With COc1cc(Br)cc(/C=C/C(=O)c2ccccc2)c1O the viability at 10 µM [1] was 67%, the viability at 30 µM [2] was 28.1% and the viability at 10 µM [3] was 46.9%. The viability at 30 µM [4] was 106%, the viability at 72 h, 10 µM [5] was 34.4% and the viability at 72 h, 30 µM [6] was 40.7%.
For COC(=O)C1=C(N)Oc2ccc(Br)cc2C1CC(=O)c1ccccc1 (stereo not drawn), the viability at 10 µM [1] was 107% and the viability at 30 µM [2] was 41.3%.
For O=C(/C=C/c1ccccc1O)c1ccccc1, the viability at 10 µM [1] was 71.9% and the viability at 30 µM [2] was 32.1%.
COc1cc(Br)cc(/C=C/C(=O)c2ccc(C)cc2)c1O showed a viability at 10 µM [1] of 96.8%, a viability at 30 µM [2] of 61.5% and a viability at 10 µM [3] of 84.6%. The viability at 30 µM [4] was 64.2%, the viability at 72 h, 10 µM [5] was 155% and the viability at 72 h, 30 µM [6] was 148%.
In the case of N#CC1=C(N)Oc2ccc(Br)cc2C1CC(=O)c1ccc(Br)cc1 (stereo not drawn), the viability at 10 µM [1] is reported as 47.2%, the viability at 30 µM [2] is reported as 34.2% and the viability at 10 µM [3] is reported as 67.6%. The viability at 30 µM [4] was 93.8%, the viability at 72 h, 10 µM [5] was 32.6% and the viability at 72 h, 30 µM [6] was 43.6%. For the same molecule, the IC50 [7] was 7.24 µM, the IC50 [8] was 16.5 µM and the IC50 [9] was 14.7 µM.
With COc1cccc(C(=O)/C=C/c2cc(Br)cc(OC)c2O)c1 the viability at 10 µM [1] was 77.3%, the viability at 30 µM [2] was 63.1% and the viability at 10 µM [3] was 74.2%. It also gave a viability at 30 µM [4] of 69.8%, a viability at 72 h, 10 µM [5] of 33.5% and a viability at 72 h, 30 µM [6] of 47%.
With COc1cccc(C(=O)/C=C/c2cc(Cl)ccc2O)c1 the viability at 10 µM [1] was 38.2% and the viability at 30 µM [2] was 26.3%.
Molecule COC(=O)C1=C(N)Oc2c(OC)cc(Br)cc2C1CC(=O)c1ccc(Br)cc1 (stereo not drawn) has a viability at 10 µM [1] of 50.2% and a viability at 30 µM [2] of 31.9%.
COc1cc(Br)cc2c1OC(N)=C(C#N)C2CC(=O)c1ccc(Br)cc1 (stereo not drawn) gave a viability at 10 µM [1] of 39.7% and a viability at 30 µM [2] of 33.1%.
Molecule COc1cc(Br)cc(/C=C/C(=O)c2ccc(Br)cc2)c1O has a viability at 10 µM [1] of 64.6% and a viability at 30 µM [2] of 48.3%.
In the case of Cc1ccc(C(=O)/C=C/c2cc(F)cc(F)c2O)cc1, the viability at 10 µM [1] is reported as 33.9% and the viability at 30 µM [2] is reported as 35.3%.
Molecule Cc1ccc(C(=O)/C=C/c2cc(Br)ccc2O)cc1 has a viability at 10 µM [1] of 27.3%, a viability at 30 µM [2] of 31.8% and a viability at 10 µM [3] of 55.8%. The viability at 30 µM [4] was 46.7%, the viability at 72 h, 10 µM [5] was 32.4% and the viability at 72 h, 30 µM [6] was 49.4%. For the same molecule, the IC50 [7] was 2 µM, the IC50 [8] was 1.6 µM and the IC50 [9] was 6.52 µM.
In the case of COC(=O)C1=C(N)Oc2ccc(Br)cc2C1CC(=O)c1ccc(Br)cc1 (stereo not drawn), the viability at 10 µM [1] is reported as 72.5%, the viability at 30 µM [2] is reported as 34.8% and the viability at 10 µM [3] is reported as 90%. It also gave a viability at 30 µM [4] of 94.8%, a viability at 72 h, 10 µM [5] of 39.9% and a viability at 72 h, 30 µM [6] of 43.2%.
Work on COC(=O)C1=C(N)Oc2c(OC)cccc2C1CC(=O)c1ccc(Cl)cc1 (stereo not drawn) yielded a viability at 10 µM [1] of 89.8% and a viability at 30 µM [2] of 63.8%.
COC(=O)C1=C(N)Oc2ccc(Br)cc2C1CC(=O)c1ccc(Cl)cc1 (stereo not drawn) gave a viability at 10 µM [1] of 67.6% and a viability at 30 µM [2] of 32.4%.
Molecule COc1cccc2c1C(=O)c1c(O)c3c(c(O)c1C2=O)C[C@@](O)(C(=O)CO)C[C@@H]3O[C@H]1C[C@H](N)[C@H](O)[C@H](C)O1 [DOXORUBICIN] has an IC50 [8] of 0.52 µM and an IC50 [9] of 1.54 µM.
COc1cc(Br)cc2c1OC(N)=C(C#N)C2CC(=O)c1ccc(C)cc1 (stereo not drawn) gave a viability at 10 µM [1] of 116% and a viability at 30 µM [2] of 52.8%.
Molecule N#CC1=C(N)Oc2ccccc2C1CC(=O)c1ccccc1 (stereo not drawn) has a viability at 10 µM [1] of 82.7% and a viability at 30 µM [2] of 78.6%.
For COC(=O)C1=C(N)Oc2c(OC)cc(Br)cc2C1CC(=O)c1cccc(OC)c1 (stereo not drawn), the viability at 10 µM [1] was 142% and the viability at 30 µM [2] was 94.9%.
COc1cc(Br)cc(/C=C/C(=O)c2ccc(Cl)cc2)c1O showed a viability at 10 µM [1] of 53.3%, a viability at 30 µM [2] of 28% and a viability at 10 µM [3] of 53.8%. The viability at 30 µM [4] was 60.3%, the viability at 72 h, 10 µM [5] was 35.2% and the viability at 72 h, 30 µM [6] was 47.8%. It also gave an IC50 [7] of 5.15 µM, an IC50 [8] of 5.33 µM and an IC50 [9] of 12.1 µM.
